Experimental data from PMC11776411 (Journal of Hepatocellular Carcinoma, 2025).

Assays:
HepG2 cells = assay: MTT cell viability assay, HepG2; assay type: cell-based, human; conditions: for IC50: Homo sapiens, HepG2, 72 h, read-out: IC50 (μM) HepG2
Huh7 cells [1] = assay: MTT cell viability assay, Huh7; assay type: cell-based, human; conditions: for IC50: Homo sapiens, Huh-7, 72 h, read-out: IC50 (μM) Huh7
Hep3B cells = assay: MTT cell viability assay, Hep3B; assay type: cell-based, human; conditions: for IC50: Homo sapiens, Hep3B, 72 h, read-out: IC50 (μM) Hep3B
[2] = system: LO2 cells (normal human hepatocytes); assay: MTT cytotoxicity assay, normal liver cells LO2; assay type: cell-based; conditions: L02, 72 h, read-out: IC50 (μM) LO2
How it was run: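 LO2 normal human hepatocytes were grown in DMEM with 10% FBS and seeded at 5×10^3 cells per well overnight. Test compound was added at 0.1, 0.3, 1, 3, 10, 30 and 100 μM for up to 72 h. Viability was read by MTT: 0.5 mg/mL for 4 h, medium removed, DMSO added, absorbance measured. Experiments were repeated at least three times.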

Huh7 cells [3] = assay: Ferroptosis inhibitor; assay type: cell-based, human; conditions: Huh7, co-treated with 10 μM 6c for 72 h
Huh7 cells [4] = assay: NAC intervention experiment; assay type: cell-based, human; conditions: 5 or 10 mm N-acetylcysteine with 10 μM 6c for 24, 48, 72 h

| SMILES | IC50 (HepG2 cells) [µM] | IC50 (Huh7 cells [1]) [µM] | IC50 (Hep3B cells) [µM] | IC50 [2] [µM] | also measured |
| --- | --- | --- | --- | --- | --- |
| C[C@H]1[C@H](OC(=O)CCC(=O)O)O[C@@H]2O[C@@]3(C)CC[C@H]4[C@H](C)CC[C@@H]1[C@@]24OO3 [AS, Artesunate] | 42.8 ± 1.44 | 47.5 ± 1.39 | 44.2 ± 2.16 | 72.3 ± 1.37 | Selectivity Index SI 1 (HepG2 cells; SI1 = IC50 LO2/IC50 HepG2): 1.7; Selectivity Index SI 2 (Huh7 cells [1]; SI2 = IC50 LO2/IC50 Huh7): 1.5; Selectivity Index SI 3 (Hep3B cells; SI3 = IC50 LO2/IC50 Hep3B): 1.6 |
| Clc1cccc(CN=C2Nc3ccccc3NC23CCNCC3)c1 [Liproxstatin-1] |  |  |  |  | reversal of 6c-induced cell death (Huh7 cells [3]): reversed cell death in a concentration-dependent manner |
| CC(=O)N[C@@H](CS)C(=O)O [N-acetylcysteine] |  |  |  |  | reversal of 6c inhibition of proliferation (Huh7 cells [4]): reversed the inhibitory effect of 6c on proliferation of Huh7 cells in time- and concentration-dependent manner |

Now from value to compound, other results behind:

| IC50 (HepG2 cells) [µM] | IC50 (Huh7 cells [1]) [µM] | IC50 (Hep3B cells) [µM] | SMILES | IC50 [2] [µM] | also measured |
| --- | --- | --- | --- | --- | --- |
|  | > 100 | > 100 | CNC(=O)c1cc(Oc2ccc(N)cc2)ccn1 [Compound 1, 4-(4-aminophenoxy)-N-methyl-2-pyridinecarboxamide] |  |  |
| 6.45 ± 0.32 | 3.09 ± 0.08 |  | CNC(=O)c1cc(Oc2ccc(NC(=O)Nc3ccc(Cl)c(C(F)(F)F)c3)cc2)ccn1 [Sorafenib] | 8.63 ± 0.12 |  |
